The source made the active and inactive calls. The calls are words filed in the database; no cut-off is given here.
What was measured:
[1] = target: T1, Kinesin heavy chain isoform 5C (Homo sapiens, UniProt O60282); assay: Inhibition of human Kif5C ATPase activity by pyruvate kinase/lactate dehydrogenase-linked assay
T1 sequence (O60282 whole entry): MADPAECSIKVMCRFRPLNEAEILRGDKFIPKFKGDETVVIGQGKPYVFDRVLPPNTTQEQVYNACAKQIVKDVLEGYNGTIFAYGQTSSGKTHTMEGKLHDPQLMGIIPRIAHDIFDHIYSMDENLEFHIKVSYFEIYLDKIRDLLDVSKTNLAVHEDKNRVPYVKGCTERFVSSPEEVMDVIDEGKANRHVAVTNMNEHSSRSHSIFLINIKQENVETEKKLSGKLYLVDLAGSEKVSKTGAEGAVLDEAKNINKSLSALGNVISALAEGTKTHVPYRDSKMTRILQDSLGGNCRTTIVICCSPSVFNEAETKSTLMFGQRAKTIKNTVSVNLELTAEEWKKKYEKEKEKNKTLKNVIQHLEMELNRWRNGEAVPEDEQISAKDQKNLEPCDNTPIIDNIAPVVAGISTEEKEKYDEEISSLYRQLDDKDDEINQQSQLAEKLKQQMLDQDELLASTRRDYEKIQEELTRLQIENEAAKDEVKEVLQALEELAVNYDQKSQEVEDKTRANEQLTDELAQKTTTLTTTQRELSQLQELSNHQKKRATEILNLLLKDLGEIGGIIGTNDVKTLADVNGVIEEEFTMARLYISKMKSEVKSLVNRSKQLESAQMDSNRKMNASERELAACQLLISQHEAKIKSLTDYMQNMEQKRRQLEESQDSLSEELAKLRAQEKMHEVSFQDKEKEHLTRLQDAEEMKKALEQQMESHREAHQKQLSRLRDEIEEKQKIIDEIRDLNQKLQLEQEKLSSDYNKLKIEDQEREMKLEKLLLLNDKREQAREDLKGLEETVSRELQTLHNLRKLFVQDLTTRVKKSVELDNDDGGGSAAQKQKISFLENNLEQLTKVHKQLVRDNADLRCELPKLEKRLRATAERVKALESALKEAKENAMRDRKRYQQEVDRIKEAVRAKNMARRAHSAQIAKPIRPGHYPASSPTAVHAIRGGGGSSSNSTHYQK
Procedure, shortened: (§1)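 HsKif5A or HsKif5C ATPase measured with the same pyruvate kinase/lactate dehydrogenase-linked format, at 25 °C in ACES buffer pH 6.9 with up to 2.0% DMSO. Concentrations were run in triplicate.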

[2] = test system: HT-29; assay: Growth inhibition of human HT-29 cells after 2 days by MTT assay; type: functional
Procedure, shortened: (§2)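 DU145 or HT29 cells in RPMI 1640 with 10% heat-inactivated FBS, 37 °C, 5% CO2. Seeded at 3 × 10^3 cells/well, exposed to a range of compound concentrations in duplicate for two days. Read-out was MTT-type tetrazolium dye for up to 4 h, overnight solubilization of formazan, then OD at 570 nm. GI50 was derived.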

[3] = target: T2, Kinesin-like protein KIF11 (Homo sapiens, UniProt P52732); assay: (§3) Inhibition of Eg5 ATPase activity by pyruvate kinase/lactate dehydrogenase-linked assay
T2 sequence (P52732 whole entry): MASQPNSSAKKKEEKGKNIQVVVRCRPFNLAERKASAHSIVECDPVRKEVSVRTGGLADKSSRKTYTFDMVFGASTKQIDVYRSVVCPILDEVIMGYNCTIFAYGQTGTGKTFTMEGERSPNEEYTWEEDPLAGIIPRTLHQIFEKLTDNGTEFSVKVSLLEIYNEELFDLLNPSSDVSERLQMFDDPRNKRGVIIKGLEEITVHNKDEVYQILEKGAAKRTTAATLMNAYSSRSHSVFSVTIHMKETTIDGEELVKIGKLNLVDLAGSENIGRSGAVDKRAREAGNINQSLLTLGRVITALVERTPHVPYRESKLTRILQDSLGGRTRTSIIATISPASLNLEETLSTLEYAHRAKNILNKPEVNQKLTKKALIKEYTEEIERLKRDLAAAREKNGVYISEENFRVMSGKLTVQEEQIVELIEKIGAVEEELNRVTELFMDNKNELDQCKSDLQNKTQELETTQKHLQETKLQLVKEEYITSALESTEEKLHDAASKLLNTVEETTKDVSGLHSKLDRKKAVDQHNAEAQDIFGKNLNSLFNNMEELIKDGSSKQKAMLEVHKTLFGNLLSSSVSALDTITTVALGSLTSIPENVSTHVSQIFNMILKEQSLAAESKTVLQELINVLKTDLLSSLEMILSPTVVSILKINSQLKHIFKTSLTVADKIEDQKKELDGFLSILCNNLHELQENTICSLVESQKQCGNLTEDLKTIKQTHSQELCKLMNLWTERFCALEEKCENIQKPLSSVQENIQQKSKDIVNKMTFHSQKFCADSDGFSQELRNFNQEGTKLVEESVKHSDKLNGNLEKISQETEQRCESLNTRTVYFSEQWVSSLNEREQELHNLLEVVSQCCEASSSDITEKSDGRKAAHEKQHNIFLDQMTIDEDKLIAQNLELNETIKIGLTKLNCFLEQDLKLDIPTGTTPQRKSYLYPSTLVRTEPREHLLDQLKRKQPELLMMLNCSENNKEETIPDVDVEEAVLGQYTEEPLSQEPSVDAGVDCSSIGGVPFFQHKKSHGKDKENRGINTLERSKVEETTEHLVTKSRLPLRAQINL
Procedure, shortened: (§4)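 Basal steady-state ATPase of 200 nM Eg5 2–368, measured by pyruvate kinase/lactate dehydrogenase coupling in ACES buffer pH 6.9 with Mg acetate, EGTA, EDTA and β-mercaptoethanol, at 25 °C with up to 2.0% DMSO. STLC was the positive control. Each concentration was run in triplicate and reported as mean ± SD to give IC50.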

[4] = target: T3, Kinesin-like protein KIF11 (Homo sapiens) (UniProt P52732); assay: as §3; set-up: concentration or dose not given beside the values; procedure, shortened: as §4
T3 sequence (whole entry): T2 sequence (P52732 whole entry)

[5] = test system: HeLa; assay: Induction of monoastral spindle formation in human HeLa cells at 25 uM after 8 hrs by immunofluorescence assay; type: functional, cell-based
Procedure, shortened: (§5)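 HeLa cells grown in D-MEM with 10% fetal calf serum on poly-D-lysine-coated coverslips and allowed to adhere at least 36 h. Compounds were diluted in medium from 25 mM DMSO stocks and applied for 8 h. Cells were fixed in 2% paraformaldehyde, permeabilized with 0.2% Triton X-100, and stained for β-tubulin and centromeres, with DAPI for DNA. Mitotic cells with monoastral versus bipolar spindles were counted by epifluorescence microscopy.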

[6] = test system: DU-145; assay: Growth inhibition of human DU145 cells after 2 days by MTT assay; type: functional; procedure, shortened: as §2
[7] = target: T4, Kinesin heavy chain isoform 5A (Homo sapiens, UniProt Q12840); assay: Inhibition of human Kif5A ATPase activity by pyruvate kinase/lactate dehydrogenase-linked assay; procedure, shortened: as §1
T4 sequence (Q12840 whole entry): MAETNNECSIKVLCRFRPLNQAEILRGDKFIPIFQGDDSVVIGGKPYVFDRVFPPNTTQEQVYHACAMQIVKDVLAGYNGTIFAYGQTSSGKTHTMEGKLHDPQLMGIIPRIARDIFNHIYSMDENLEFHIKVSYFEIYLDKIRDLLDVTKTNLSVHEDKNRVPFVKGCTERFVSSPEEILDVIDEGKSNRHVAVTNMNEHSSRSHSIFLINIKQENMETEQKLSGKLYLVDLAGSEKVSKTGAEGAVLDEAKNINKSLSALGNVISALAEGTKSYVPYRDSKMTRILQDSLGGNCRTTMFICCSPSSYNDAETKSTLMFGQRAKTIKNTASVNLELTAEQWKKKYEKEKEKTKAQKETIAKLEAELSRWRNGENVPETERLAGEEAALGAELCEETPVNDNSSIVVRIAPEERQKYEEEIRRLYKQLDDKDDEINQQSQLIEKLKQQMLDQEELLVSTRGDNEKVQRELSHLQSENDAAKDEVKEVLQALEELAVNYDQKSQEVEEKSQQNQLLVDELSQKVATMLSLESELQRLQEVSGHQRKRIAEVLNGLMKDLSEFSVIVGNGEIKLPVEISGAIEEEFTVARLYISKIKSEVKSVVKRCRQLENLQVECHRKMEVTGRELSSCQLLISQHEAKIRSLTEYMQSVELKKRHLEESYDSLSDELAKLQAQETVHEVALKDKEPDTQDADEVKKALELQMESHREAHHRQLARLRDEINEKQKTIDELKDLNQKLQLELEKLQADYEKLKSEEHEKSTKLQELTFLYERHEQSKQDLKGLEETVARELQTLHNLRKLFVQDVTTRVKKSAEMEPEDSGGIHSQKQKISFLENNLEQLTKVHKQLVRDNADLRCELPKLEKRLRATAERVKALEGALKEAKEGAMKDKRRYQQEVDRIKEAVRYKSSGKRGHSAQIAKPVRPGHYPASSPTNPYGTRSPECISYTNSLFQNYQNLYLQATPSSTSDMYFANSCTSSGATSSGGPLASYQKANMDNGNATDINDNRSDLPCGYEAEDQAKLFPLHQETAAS

[8] = test system: DU-145; assay: Selectivity ratio of GI50 for human DU145 cells to GI50 for human HT29 cells; type: functional
[9] = test system: HeLa; assay: Induction of monoastral spindle formation in human HeLa cells assessed as interphase cells with cortical MT bundles at 25 uM after 8 hrs by immunofluorescence assay; type: functional, cell-based
[10] = test system: HeLa; assay: Induction of monoastral spindle formation in human HeLa cells assessed as cells with misaligned chromosomes at 25 uM after 8 hrs by immunofluorescence assay; type: functional, cell-based
[11] = test system: HeLa; assay: Induction of monoastral spindle formation in human HeLa cells at 50 uM after 8 hrs by immunofluorescence assay; type: functional; procedure, shortened: as §5

Row | SMILES | IC50 [1] | GI50 [2] | IC50 ([3]; read-out: IC50) | inhibition ([4]; concentration not given here) | GI50 [6] | IC50 [7] | GI50 ([2]; HT-29, 48 h) | GI50 ([6]; DU-145, 48 h) | IC50 [3] | IC50 ([1]; read-out: IC50) | IC50 ([7]; read-out: IC50) | inhibition [4] | Activity [5] | RatioGI50 [8] | Activity [9] | Activity [10] | Activity [11]
1 | Cc1ccsc1CCN1C(=S)N(c2ccc(F)cc2)C(=O)C1CC(=O)Nc1ccc(F)cc1 (stereo unspecified) | Not Active |  | 0.6 µM | 80% |  | Not Active | 16.7 µM | 31 µM |  |  |  |  | Active | 2 |  |  | 
2 | Cc1cc(F)ccc1S(=O)(=O)N(C(=O)C1CCCCC1)c1ccc2oc(=O)sc2c1 |  |  |  |  |  |  | 19.4 µM | 41.2 µM | Not Active |  |  |  | inactive |  |  |  | 
3 | Cc1ccc(-n2c(=O)[nH]c3c(C(N)=O)nc(-c4ccc(F)cc4F)nc32)cc1C |  |  | 41.5 µM | 60% |  |  | 9.3 µM | 8.7 µM |  | 50 µM | 50 µM |  | inactive |  |  |  | 
4 | Cc1ccc2c(c1)-c1cc(C)nn1C(c1ccccc1F)N2 (stereo unspecified) | Not Active | inactive | 6.3 µM | 60% | inactive | Not Active |  |  |  |  |  |  | inactive |  |  |  | 
5 | COc1ccc(N2C(=O)C(CC(=O)Nc3ccccc3)N(CCc3cccs3)C2=S)cc1 (stereo unspecified) | Not Active |  | 1 µM | 60% |  | Not Active | 17.7 µM | 34.3 µM |  |  |  |  |  | 2 |  |  | 50%

The next lines start with results.

Row | IC50 [1] | GI50 [2] | IC50 ([3]; read-out: IC50) | inhibition ([4]; concentration not given here) | GI50 [6] | IC50 [7] | GI50 ([2]; HT-29, 48 h) | GI50 ([6]; DU-145, 48 h) | IC50 [3] | IC50 ([1]; read-out: IC50) | IC50 ([7]; read-out: IC50) | inhibition [4] | SMILES | Activity [5] | RatioGI50 [8] | Activity [9] | Activity [10] | Activity [11]
6 | Not Active | inactive | 79.1 µM | 80% | inactive | Not Active |  |  |  |  |  |  | COC(=O)c1c(C)oc2c1cc(NS(=O)(=O)c1ccc(C(=O)O)cc1)c1ccccc12 | inactive |  |  |  | 
7 | Not Active |  | 2.4 µM | 60% |  | Not Active | 19.6 µM | 42.3 µM |  |  |  |  | COc1ccc(NC(=O)CC2C(=O)N(c3ccccc3)C(=S)N2CCc2sccc2C)cc1 (stereo unspecified) |  | 2 |  |  | 
8 |  |  |  |  |  |  | 4.4 µM | 21 µM | Not Active |  |  |  | O=C(O)CSc1cc(NS(=O)(=O)c2ccc(C(=O)O)cc2)c2ccccc2c1O |  |  | Active |  | 
9 |  |  |  |  |  |  | 33.7 µM | > 100 µM |  |  |  | inactive | COC(=O)c1c(NC(=O)c2ccccc2Br)sc(C)c1C |  |  |  | Active | 

Reference: ChEMBL document CHEMBL2029262, “Receptor-ligand interaction-based virtual screening for novel Eg5/kinesin spindle protein inhibitors” (J Med Chem, 2012)
